Values belong to the compound of their own block, whether it stands above or below them.
Columns and labels:
[1] = system: Na+/H+ exchange; conditions: healthy volunteers, cited from earlier work
[2] = system: PepT1; conditions: in vitro; cited from earlier work
[3] = Cefadroxil plasma pharmacokinetics, phase 1 two-period crossover study; type: in vivo, healthy volunteers (human)
[4] = target: T1, NHE3 (Homo sapiens, UniProt P48764); experiment: Stool frequency and consistency; type: in vivo, healthy volunteers (human); conditions: mean ± SD over overall tenapanor 15 mg b.i.d. dosing period; day –1: 3.7 ± 1.0
T1 sequence (P48764 26-834): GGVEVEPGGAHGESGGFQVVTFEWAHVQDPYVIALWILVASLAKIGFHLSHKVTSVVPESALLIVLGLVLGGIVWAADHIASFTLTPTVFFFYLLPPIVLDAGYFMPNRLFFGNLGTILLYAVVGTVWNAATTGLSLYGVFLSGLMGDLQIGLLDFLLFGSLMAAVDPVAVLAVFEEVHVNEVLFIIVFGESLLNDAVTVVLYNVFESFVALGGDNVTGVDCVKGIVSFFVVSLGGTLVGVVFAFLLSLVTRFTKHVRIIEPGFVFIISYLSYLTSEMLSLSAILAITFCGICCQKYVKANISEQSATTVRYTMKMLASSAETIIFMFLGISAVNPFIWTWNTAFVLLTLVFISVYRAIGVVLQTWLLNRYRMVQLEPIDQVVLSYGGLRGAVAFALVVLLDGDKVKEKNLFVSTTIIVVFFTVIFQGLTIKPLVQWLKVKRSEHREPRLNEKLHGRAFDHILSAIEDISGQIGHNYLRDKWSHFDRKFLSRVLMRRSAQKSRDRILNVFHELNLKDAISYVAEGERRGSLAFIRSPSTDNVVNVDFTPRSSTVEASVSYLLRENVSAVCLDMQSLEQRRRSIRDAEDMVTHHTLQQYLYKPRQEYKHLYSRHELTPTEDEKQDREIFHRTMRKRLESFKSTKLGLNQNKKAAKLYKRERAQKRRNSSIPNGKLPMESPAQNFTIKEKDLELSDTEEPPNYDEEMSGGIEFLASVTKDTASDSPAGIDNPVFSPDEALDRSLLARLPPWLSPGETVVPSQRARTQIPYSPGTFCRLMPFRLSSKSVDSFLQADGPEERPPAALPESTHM

[5] = Tenapanor plasma concentration; type: in vivo, healthy volunteers (human); conditions: tenapanor 15 mg b.i.d., day 5
Procedure, shortened: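 Blood was drawn predose and 1, 2 and 4 h after the day-5 morning dose of the test compound (15 mg twice daily from day 1). Plasma was extracted liquid–liquid with a deuterated internal standard, evaporated under nitrogen and reconstituted. Analysis was by LC-MS/MS, validated over 0.500–100 ng ml–1, with a lower limit of quantitation of 0.5 ng ml–1.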

[6] = Safety and tolerability assessments; type: in vivo, healthy volunteers (human)
Procedure, shortened: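 Healthy adults (18–50 y, BMI 18–30 kg m–2, 50–100 kg) got the oral test compound 15 mg twice daily for 4 days, then a single 15 mg dose with a 500 mg probe cephalosporin on day 5, 5–10 min before standardized meals. Adverse events were monitored from screening to follow-up, 7–10 days after the last dose. Vital signs, ECGs, physical exams and clinical labs were also collected.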

[7] = whole study, all AEs occurred in the tenapanor treatment period

Compound: N=C(N)NC(=O)c1nc(Cl)c(N)nc1N [Amiloride]
Effect on gastrointestinal uptake of amoxicillin [1]: decrease the gastrointestinal uptake
Effect on amoxicillin absorption in the gut ([1]; jejunal perfusion with amiloride and amoxicillin): did not affect amoxicillin absorption

t½ (apparent terminal half-life) of cefadroxil ([3]; cefadroxil 500 mg alone, geometric mean (GCV, %), n = 28): 2.0 (11.1) h
Tmax ([3]; human, plasma, oral, 500 mg): 1.5 h
Compound: CC1=C(C(=O)O)N2C(=O)[C@@H](NC(=O)[C@H](N)c3ccc(O)cc3)[C@H]2SC1 [Cefadroxil]
Affinity for PepT1 [2]: moderate affinity

BSFS score (stool consistency) [4]: 5.4 ± 1.2
Detection of tenapanor in plasma [5]: not detected in plasma
Compound: CN1Cc2c(Cl)cc(Cl)cc2[C@H](c2cccc(S(=O)(=O)NCCOCCOCCNC(=O)NCCCCNC(=O)NCCOCCOCCNS(=O)(=O)c3cccc([C@@H]4CN(C)Cc5c(Cl)cc(Cl)cc54)c3)c2)C1 [Tenapanor]
Serious AEs or discontinuations due to AEs ([6]; during the study, 28 volunteers): No serious AEs or discontinuations due to AEs
Tolerability ([6]; tenapanor 15 mg b.i.d., 28 volunteers): generally well tolerated
Abdominal distension (n volunteers) [6, 7]: 4
Abdominal pain (n volunteers) [6, 7]: 4
Abnormal gastrointestinal sounds (n volunteers) [6, 7]: 3
Diarrhoea (n volunteers) [6, 7]: 2
Flatulence (n volunteers) [6, 7]: 2

Source: publication PMC5582369 (British Journal of Clinical Pharmacology, 2017)
